Experimental data reported in ChEMBL document CHEMBL1152917, “Benzothiophene piperazine and piperidine urea inhibitors of fatty acid amide hydrolase (FAAH)” (2009).
Calls of active or inactive are those of the source.

Experiments:
[1] = biological target: T1, Fatty-acid amide hydrolase 1 (Homo sapiens) (UniProt O00519); assay: Ratio of Kinact to Ki for histidine6-tagged human FAAH
T1 sequence (whole entry): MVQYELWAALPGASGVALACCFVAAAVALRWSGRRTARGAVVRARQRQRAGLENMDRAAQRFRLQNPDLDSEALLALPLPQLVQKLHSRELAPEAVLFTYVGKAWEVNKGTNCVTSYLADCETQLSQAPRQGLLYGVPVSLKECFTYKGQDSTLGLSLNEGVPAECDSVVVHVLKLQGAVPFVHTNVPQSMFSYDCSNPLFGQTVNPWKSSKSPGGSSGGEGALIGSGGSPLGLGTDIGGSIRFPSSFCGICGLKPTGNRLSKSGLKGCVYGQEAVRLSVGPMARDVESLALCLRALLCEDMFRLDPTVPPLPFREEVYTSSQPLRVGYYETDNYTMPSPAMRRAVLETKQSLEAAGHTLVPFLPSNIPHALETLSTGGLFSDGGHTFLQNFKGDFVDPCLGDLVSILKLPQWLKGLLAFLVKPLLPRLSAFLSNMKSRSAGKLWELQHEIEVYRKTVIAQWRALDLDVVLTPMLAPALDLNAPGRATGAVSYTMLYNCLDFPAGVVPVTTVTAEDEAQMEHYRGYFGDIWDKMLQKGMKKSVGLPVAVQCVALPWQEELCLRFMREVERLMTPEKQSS
Procedure, shortened: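 Human FAAH construct: aa 32–579, N-terminal transmembrane-deleted, N-terminal His6 tag, expressed in E. coli and purified to >95% by SDS–PAGE. Potency measured as kinact/Ki in a GDH-coupled FAAH assay in 384-well format. kobs was plotted against [I]; kinact/Ki came from the slope kinact/[Ki(1+[S]/Km)].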

[2] = biological target: T2, Fatty-acid amide hydrolase 1 (Rattus norvegicus) (UniProt P97612); assay: Ratio of Kinact to Ki for histidine6-tagged rat FAAH
T2 sequence (whole entry): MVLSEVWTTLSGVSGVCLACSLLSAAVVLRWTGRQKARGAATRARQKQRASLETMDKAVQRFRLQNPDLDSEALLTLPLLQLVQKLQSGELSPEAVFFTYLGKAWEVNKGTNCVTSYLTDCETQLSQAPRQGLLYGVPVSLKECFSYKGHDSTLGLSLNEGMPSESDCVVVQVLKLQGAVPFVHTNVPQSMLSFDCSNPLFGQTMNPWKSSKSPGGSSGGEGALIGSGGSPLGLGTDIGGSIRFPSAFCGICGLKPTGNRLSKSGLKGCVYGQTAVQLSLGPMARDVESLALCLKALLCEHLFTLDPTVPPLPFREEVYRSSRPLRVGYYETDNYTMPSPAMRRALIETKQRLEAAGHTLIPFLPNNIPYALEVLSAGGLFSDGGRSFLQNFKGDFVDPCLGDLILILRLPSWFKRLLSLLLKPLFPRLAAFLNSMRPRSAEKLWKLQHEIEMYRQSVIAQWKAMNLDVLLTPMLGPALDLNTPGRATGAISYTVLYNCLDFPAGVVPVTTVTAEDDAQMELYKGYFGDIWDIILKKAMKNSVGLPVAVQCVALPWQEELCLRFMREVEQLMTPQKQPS
Procedure, shortened: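 Rat FAAH construct: aa 30–579, N-terminal transmembrane-deleted, N-terminal His6 tag, E. coli-expressed and purified to >95% purity. Activity read by a GDH-coupled enzyme assay in 384-well plates. Second-order kinact/Ki was derived from the linear slope of kobs versus [I], correcting with (1+[S]/Km).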

[3] = biological target: T3, Fatty-acid amide hydrolase 1 (Mus musculus) (UniProt O08914); assay: Inhibition of histidine6-tagged FAAH from mouse liver proteomes at 10 to 100 uM
T3 sequence (whole entry): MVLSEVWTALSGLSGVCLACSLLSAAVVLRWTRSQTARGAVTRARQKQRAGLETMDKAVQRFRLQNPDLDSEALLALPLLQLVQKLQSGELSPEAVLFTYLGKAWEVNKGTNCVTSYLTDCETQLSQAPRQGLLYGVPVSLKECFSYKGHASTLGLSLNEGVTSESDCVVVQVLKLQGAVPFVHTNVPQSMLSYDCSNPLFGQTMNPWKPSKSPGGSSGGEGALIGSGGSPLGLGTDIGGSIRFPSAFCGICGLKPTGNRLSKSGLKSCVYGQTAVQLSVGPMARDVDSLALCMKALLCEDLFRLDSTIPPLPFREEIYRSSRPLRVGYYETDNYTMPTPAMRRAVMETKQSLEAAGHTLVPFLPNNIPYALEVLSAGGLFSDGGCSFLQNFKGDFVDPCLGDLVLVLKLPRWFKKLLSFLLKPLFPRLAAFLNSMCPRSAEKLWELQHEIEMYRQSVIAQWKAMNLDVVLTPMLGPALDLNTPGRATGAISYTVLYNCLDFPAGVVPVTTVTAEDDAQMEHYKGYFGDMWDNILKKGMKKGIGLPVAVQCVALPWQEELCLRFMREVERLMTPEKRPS
Procedure, shortened: (§1)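 Competitive activity-based protein profiling with FP probe labeling of serine hydrolases. Proteomes used: soluble mouse liver, mouse kidney, human liver and human heart, plus human brain membrane. Compounds tested at 100 μM, reference at 10 and 100 μM. Inhibited bands were read by gel; FAAH and off-target labeling were judged by band loss.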

[4] = biological target: T3, Fatty-acid amide hydrolase 1 (Mus musculus); assay: Inhibition of histidine6-tagged FAAH from mouse kidney proteomes at 10 to 100 uM; type: tissue-based; procedure, shortened: as §1
[5] = biological target: T1, Fatty-acid amide hydrolase 1 (Homo sapiens); assay: Inhibition of histidine6-tagged FAAH from human liver proteomes at 10 to 100 uM; procedure, shortened: as §1
[6] = biological target: T1, Fatty-acid amide hydrolase 1 (Homo sapiens); assay: Inhibition of histidine6-tagged FAAH from human heart proteomes at 10 to 100 uM; procedure, shortened: as §1
[7] = biological target: T1, Fatty-acid amide hydrolase 1 (Homo sapiens); assay: Inhibition of histidine6-tagged FAAH from human brain proteomes at 10 to 100 uM; procedure, shortened: as §1
[8] = system: Rattus norvegicus; assay: Antihyperalgesic activity in complete Freund's adjuvant-induced rat inflammatory pain model assessed as reduction in mechanical allodynia after 4 hrs postdosing; type: functional
Procedure, shortened: (§2)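 Rat CFA inflammatory pain model: complete Freund's adjuvant injected subcutaneously into hind paw plantar surface; testing at day 5 post-injection. Compound given ip at 3, 10 and 30 mg/kg; naproxen 10 mg/kg ip as reference. Mechanical paw weight threshold measured 4 h after dosing, compared with vehicle group; n = 8 rats/group.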

[9] = system: Rattus norvegicus; assay: Antihyperalgesic activity in complete Freund's adjuvant-induced rat inflammatory pain model assessed as reduction in mechanical allodynia at 10 mg/kg, ip; type: functional, organism-based; parameters: dose 10 mg/kg; procedure, shortened: as §2

Compound: COc1ccc(NC(=O)N2CCN(Cc3sc4ccccc4c3C)CC2)cn1
- Ratio [1]: < 10 M⁻¹ s⁻¹
- Ratio [2]: 1060 M⁻¹ s⁻¹
- inhibition [3]: Active
- inhibition [4]: Active
- inhibition [5]: Active
- inhibition [6]: Active
- inhibition [7]: Active
- Activity [8]: Dose-dependent effect
- minimal effective dose ([8]; read-out: MED): 10 mg/kg
- Activity [9]: Active

Compound: Cc1c(CC2CCN(C(=O)Nc3cccnc3)CC2)sc2ccc(F)cc12
- Ratio [1]: 4470 M⁻¹ s⁻¹
- Ratio [2]: 729 M⁻¹ s⁻¹
- inhibition [3]: Active
- inhibition [4]: Active
- inhibition [5]: Active
- inhibition [6]: Active
- inhibition [7]: Active
